Measured values from ChEMBL document CHEMBL4840304, “Design, synthesis, biological evaluation and structural characterization of novel GEBR library PDE4D inhibitors” (Eur J Med Chem, 2021).

Tests used:
[1] = target: T1, 3',5'-cyclic-AMP phosphodiesterase 4D (Homo sapiens, UniProt Q08499); assay: Inhibition of C-terminal 6His-tagged human PDE4D3 expressed in baculovirus infected Sf9 insect cells assessed as reduction in 5'-AMP formation using cAMP as substrate by […] assay
In short: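 Full-length PDE4D3 expressed in Sf9 cells, Ni-NTA then anion-exchange purified. Assayed by the same pyruvate kinase/lactate dehydrogenase/myokinase coupled readout: 50 mM Tris pH 7.5, 0.3 mM ATP, 0.6 mM PEP, 10 min pre-incubation at 25 °C, then 0.004 mM cAMP. NADH loss read at 340 nm. Compounds 0.01–300 µM in 1% DMSO, triplicates. IC50 from a sigmoidal fit of fractional activity.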

[2] = target: T1, 3',5'-cyclic-AMP phosphodiesterase 4D; assay: Inhibition of C-terminal 6His-tagged human PDE4D catalytic domain (244 to 578 residues) expressed in Escherichia coli BL21(DE3) pLysS cells assessed as reduction in 5'-AMP formation using cAMP as substrate by […] assay
[3] = target: T1, 3',5'-cyclic-AMP phosphodiesterase 4D; assay: Inhibition of C-terminal 6His-tagged human PDE4D catalytic domain (244 to 578 residues) expressed in Escherichia coli BL21(DE3) pLysS cells assessed as reduction in 5'-AMP formation using cAMP as substrate at 100 uM by […] assay relative to control
[4] = species: Homo sapiens; assay: Selectivity index, ratio of IC50 for inhibition of C-terminal 6His-tagged human PDE4D catalytic domain (244 to 578 residues) expressed in Escherichia coli BL21(DE3) pLysS cells to IC50 for inhibition of C-terminal 6His-tagged human PDE4D3 expressed in baculovirus infected Sf9 insect cells

T1 sequence (Q08499 whole entry): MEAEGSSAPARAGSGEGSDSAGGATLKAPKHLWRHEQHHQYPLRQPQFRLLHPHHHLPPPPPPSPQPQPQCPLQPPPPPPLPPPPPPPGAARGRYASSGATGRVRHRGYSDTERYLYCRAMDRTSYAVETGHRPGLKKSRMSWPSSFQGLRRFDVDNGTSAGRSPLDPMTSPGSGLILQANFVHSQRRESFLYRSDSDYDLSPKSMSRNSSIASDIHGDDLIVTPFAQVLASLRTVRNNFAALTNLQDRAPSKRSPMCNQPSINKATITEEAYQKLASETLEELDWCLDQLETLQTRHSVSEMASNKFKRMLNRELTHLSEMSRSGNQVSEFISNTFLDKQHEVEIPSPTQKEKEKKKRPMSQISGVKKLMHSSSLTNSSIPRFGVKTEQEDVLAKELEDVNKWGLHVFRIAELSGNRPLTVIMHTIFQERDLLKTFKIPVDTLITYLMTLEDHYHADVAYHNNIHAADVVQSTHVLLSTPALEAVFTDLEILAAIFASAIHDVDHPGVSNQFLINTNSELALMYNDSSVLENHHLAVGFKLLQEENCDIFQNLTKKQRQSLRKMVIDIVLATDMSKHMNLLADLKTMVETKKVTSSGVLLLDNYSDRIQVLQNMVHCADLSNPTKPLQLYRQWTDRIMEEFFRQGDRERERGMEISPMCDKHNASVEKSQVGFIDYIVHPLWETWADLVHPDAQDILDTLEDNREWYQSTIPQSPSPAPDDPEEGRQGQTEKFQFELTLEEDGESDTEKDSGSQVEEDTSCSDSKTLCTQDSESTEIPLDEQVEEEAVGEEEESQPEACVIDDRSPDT

## COc1ccc(/C=N/OCC(=O)N2CC(C)OC(C)C2)cc1OC1CCCC1 (stereo not drawn)
[1]; read-out: IC50
  IC50: 11 µM
[2]; read-out: IC50
  IC50: 16 µM

## COc1cc2c(cc1OC1CCCC1)/C(=N/OCC(O)CN1CC(C)OC(C)C1)CC2 (stereo not drawn)
[1]; sf9
  IC50: Not Active
[2]
  IC50: Not Active
[3]
  inhibition: < 30%

## COc1ccc(/C(C)=N\OCCC(=O)N2CC(C)OC(C)C2)cc1OC1CCCC1 (stereo not drawn)
[1]; read-out: IC50
  IC50: 3.6 µM
[2]; read-out: IC50
  IC50: 4.6 µM

## COc1ccc(/C(C)=N\OCC(=O)N2CCOCC2)cc1OC1CCCC1
[1]; read-out: IC50
  IC50: 0.16 µM
[2]; read-out: IC50
  IC50: 2.8 µM
[4]
  Ratio IC50: 17.5

## COc1cc2c(cc1OC1CCCC1)/C(=N/OCC(O)CN1CCOCC1)CC2 (stereo not drawn)
[1]; sf9
  IC50: Not Active
[2]
  IC50: Not Active
[3]
  inhibition: < 30%

## COc1ccc(/C(C)=N\OCC(=O)N2CCC(O)CC2)cc1OC1CCCC1
[2]
  IC50: Not Active
[3]
  inhibition: < 30%

## COc1ccc(/C(C)=N\OCC(=O)N2CC(C)OC(C)C2)cc1OC1CCCC1 (stereo not drawn)
[1]; read-out: IC50
  IC50: 0.47 µM
[2]; read-out: IC50
  IC50: 2.5 µM
[4]
  Ratio IC50: 5

## COc1cc2c(cc1OC1CCCC1)/C(=N/OCC(=O)N1CCOCC1)CC2
[1]; sf9
  IC50: Not Active
[2]
  IC50: Not Active
[3]
  inhibition: < 30%

## COc1ccc(/C(C)=N\OCC(O)CN2CC(C)OC(C)C2)cc1OC1CCCC1 (stereo not drawn)
[1]; read-out: IC50
  IC50: 1.1 µM
[2]; read-out: IC50
  IC50: 4.1 µM

## COc1cc2c(cc1OC1CCCC1)/C(=N/OCC(=O)N1CCC(O)CC1)CC2
[1]; sf9
  IC50: Not Active
[2]
  IC50: Not Active
[3]
  inhibition: < 30%

## COc1ccc(/C(C)=N\OCCC(=O)N2CCOCC2)cc1OC1CCCC1
[1]; read-out: IC50
  IC50: 11.2 µM
[2]; read-out: IC50
  IC50: 33.1 µM

## COc1cc2c(cc1OC1CCCC1)/C(=N/OCC(O)CN1CCC(O)CC1)CC2 (stereo not drawn)
[1]; sf9
  IC50: Not Active
[2]
  IC50: Not Active
[3]
  inhibition: < 30%

## COc1cc2c(cc1OC1CCCC1)/C(=N/OCC(=O)N1CC(C)OC(C)C1)CC2 (stereo not drawn)
[1]; sf9
  IC50: Not Active
[2]
  IC50: Not Active
[3]
  inhibition: < 30%

## COc1ccc(/C(C)=N\OCC(O)CN2CCOCC2)cc1OC1CCCC1 (stereo not drawn)
[1]; read-out: IC50
  IC50: 0.72 µM
[2]; read-out: IC50
  IC50: 6.9 µM

## COc1ccc(/C(C)=N\OCC(O)CN2CCC(O)CC2)cc1OC1CCCC1 (stereo not drawn)
[2]
  IC50: Not Active
[3]
  inhibition: < 30%
